Rows were chosen to be rich in hits. Some 3.9% of all compounds tested hit in one or more screens of this group.
TAAR1 antag – antagonists of human TAAR1; hit rate 1.5% among 360,000; CHO RD-HGA16 TAAR1, Fluo-8 calcium fluorescence, antagonist; inhibition, % at 3 µM; AID 624466;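 active means inhibition above a per-plate cutoff, the mean inhibition of test compounds on that plate plus 3 SD, cut at about 49% in these data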;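 further: 0% = DMSO plus EC80 beta-PEA response and 100% = DMSO alone without agonist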
Target sequence (Q96RJ0 whole entry, looked up): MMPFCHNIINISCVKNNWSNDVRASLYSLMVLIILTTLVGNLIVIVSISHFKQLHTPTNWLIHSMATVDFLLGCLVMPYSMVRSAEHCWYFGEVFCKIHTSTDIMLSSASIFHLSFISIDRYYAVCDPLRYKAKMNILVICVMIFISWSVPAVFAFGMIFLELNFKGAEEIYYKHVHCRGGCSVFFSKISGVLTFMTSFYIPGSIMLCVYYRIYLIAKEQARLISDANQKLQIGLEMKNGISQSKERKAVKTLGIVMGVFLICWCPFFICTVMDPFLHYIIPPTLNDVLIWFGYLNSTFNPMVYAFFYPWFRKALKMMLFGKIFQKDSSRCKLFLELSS
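Material: RD-HGA16 CHO cells with stable hTAAR1 and Gα16; Dosing: single nominal final test compound concentration of 3 µM; Schedule: seeding 17-24 h prior, 75-min 37 °C, 30-min RT dye loading; Detection: kinetic Fluo-8 calcium fluorescence measurement; Measure: % inhibition from peak post-agonist over basal fluorescence ratio; Benchmarks: vehicle and agonist controls.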
TAAR1 agonist – human TAAR1 agonism; Q96RJ0; CHO RD-HGA16 TAAR1, Fluo-8 calcium fluorescence; vehicle wells 0%, saturating PEA agonist 100%; activation, % at 3 µM; hit rate 0.99% among 360,000; AID 624467;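 active means activation above the mean activation of all test compounds in the run plus 3 SD, cut at about 38% in these data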
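System: CHO-derived RD-HGA16 cells with stable Gα16 and human TAAR1. Times: 17-24 h plating, Fluo-8 75 min 37 °C, 30 min RT. Measured by: calcium-sensitive Fluo-8 signal, excitation 470-495, emission 515-575 nm. Read-out basis: % activation relative to PEA EC100 response. Control set: DMSO and PEA EC100. Repeats: no replicates (n 1).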
CHRM1 agonist – human M1 muscarinic receptor agonism; activation, % at 3 µM; hit rate 0.33% among 360,000; CHO-K1 hM1, Fluo-8 calcium fluorescence, agonist mode; 0% DMSO, 100% acetylcholine EC100; P11229;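 active means activation above the run's mean compound activation plus 3 SD, cut at about 16% in these data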;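 further: peak over basal fluorescence ratio within a 140 s kinetic read after compound addition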
CHRM1 antagonist – blocks human M1 muscarinic receptor. P11229. CHO-K1 hM1, Fluo-8 calcium fluorescence, ACh EC80 antagonist. inhibition, % at 3 µM. hit rate 1.3% among 360,000. AID 588852;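 active means percent inhibition above its own plate's cutoff, namely the mean of that plate's compound wells plus 3 SD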;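 further: peak over basal fluorescence ratio during 140 s after agonist addition; 0% = ACh EC80 plus DMSO and 100% = DMSO alone without agonist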
m5-HT2A agonist – agonists of mouse serotonin 5-HT2A receptor (HTR2A) | P35363 | CHO-K1 mHTR2A beta-arrestin complementation, luminescence; percent of 30 µM serotonin response | activation, % at 7.6 µM | hit rate 0.66% among 360,000 | AID 624169;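 active means activation above a run cutoff, the mean activation of all tested compounds plus 3 SD, cut at about 14% in these data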;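 further: 0% = plate median of compound wells and 100% = 30 µM serotonin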
CHRM1 PAM – human CHRM1 positive allosteric modulation; CHO-K1 hM1, Fluo-8 calcium fluorescence, ACh EC20; 0% = ACh EC20, 100% = maximal ACh; activation, % at 3 µM; hit rate 0.088% among 360,000; in the data active means activation above about 19%, passing the limit was not always enough
OPRM1 ag – activates human mu opioid receptor in HTR2A counterscreen | shares compounds with m5-HT2A agonist | U2OS OPRM1 beta-arrestin PathHunter, luminescence; DMSO 0%, DAMGO 9.3 µM 100% | activation, % at 9.3 µM | hit rate 5.3% among 2,300 | AID 624380;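 active means mean activation above the mean of DMSO-only wells plus 3 SD, cut at about 0.5% in these data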
m5-HT2A ag conf – mouse HTR2A agonism confirmed; CHO-K1 PathHunter beta-arrestin recruitment, luminescence; DMSO 0%, 30 µM serotonin 100%; AID 624381; activation, % at 7.6 µM; shares compounds with m5-HT2A agonist; hit rate 19% among 2,300;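 active means mean activation across triplicates above the hit threshold derived in the original primary screen, cut at about 15% in these data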
Numbers without * were called inactive; x = no result given.

SMILES | TAAR1 antag | TAAR1 agonist | CHRM1 agonist | CHRM1 antagonist | m5-HT2A agonist | CHRM1 PAM | OPRM1 ag | m5-HT2A ag conf
COCC1CCCCN1C(=O)c1cccc(OC2CCN(C(=O)C3CC3)CC2)c1 (stereo unspecified) | -23 | -1 | -2 | -4 | 6 | 4 | x | x
Cn1ncc2c(Nc3ccc(O)cc3)nc(Cl)nc21 | -13 | 7 | -2 | -4 | 18* | 2 | -1 | -3
c1ccc(Nc2nc(N3CCNCC3)nc(N3CCOCC3)n2)cc1 | 12 | 17 | 0 | -22 | 23* | 8 | 0 | 12
COc1cc(OC)cc(-c2noc(-c3csc([C@@H]4O[C@H](CO)[C@H](O)[C@H](O)[C@H]4O)n3)n2)c1 | 12 | 0 | -1 | 4 | 1 | 0 | x | x
O=C(NCc1ccccc1Cl)C(=O)NCC1OCCN1S(=O)(=O)c1ccc(F)cc1 (stereo unspecified) | 1 | -1 | -2 | -7 | 16* | 7 | -1 | -5
COc1ccc(-c2nc3n(c2C)CCC3)cc1 | -23 | 1 | -7 | -6 | 23* | 7 | 0 | 15*
COCCN(C(=O)COC(=O)CCc1c[nH]c2ccccc12)c1c(N)n(Cc2ccccc2)c(=O)[nH]c1=O | -18 | 2 | -1 | -18 | 10 | 5 | x | x
Cc1cc(NC(=O)COc2cccc([N+](=O)[O-])c2)no1 | 9 | 0 | 0 | -5 | 18* | 5 | 0 | -1
COc1ccccc1CNCC(O)(c1ccc(Cl)cc1)c1ccc(Cl)cc1 | -4 | 14 | -5 | 2 | 22* | -2 | 0 | 8
CN(Cc1ccccc1)C(=O)COC(=O)c1cc(NS(=O)(=O)c2cccs2)ccc1O | 28 | 13 | 1 | 8 | 21* | -3 | 0 | 5
CCCCn1c(N)c(N(CCOC)C(=O)c2ccc(-c3ccc(C(C)=O)cc3)o2)c(=O)[nH]c1=O | -6 | 0 | -2 | -5 | 15* | 3 | -1 | 0
Cc1ccc(NC(=O)CN2CCOCC2)cc1 | -24 | 6 | 1 | -8 | 14* | 4 | 0 | 0
O=C1C2CCCN2C(=O)N1CCCCN1CCN(c2ccccc2)CC1 (stereo unspecified) | -9 | 9 | -9 | -6 | 15* | 10 | -1 | 47*
COc1ccccc1CN(C)C(=O)CN1CCN(C(=O)c2cccs2)CC1 | 6 | 3 | -5 | -9 | 17* | 8 | 0 | 27*
CN1CCN(C(=O)CN2C(=O)COc3ccc(S(=O)(=O)N4CCOCC4)cc32)CC1 | -22 | 4 | 0 | -10 | 18* | 7 | -1 | 12
COc1ccc(C)cc1S(=O)(=O)N(C)CC(=O)NCc1ccco1 | -17 | 9 | -3 | -11 | 16* | 9 | -1 | -3
CC(=O)O[C@H]1CC[C@]2(C)C3CC[C@]4(C)[C@@H]([C@H](C)/C=C/[C@H](C)C(C)C)CC[C@H]4[C@@]34C=C[C@]2(C1)N(C(=O)c1ccccc1)O4 (stereo partly specified) | -22 | -1 | x | x | x | x | x | x
Cn1c(=O)n(C)c2cc(/C=C3/SC(=O)N(CC(=O)N4CCOCC4)C3=O)ccc21 | -2 | 0 | -7 | -8 | 17* | 8 | -1 | -1
CC(=O)Nc1cccc(N/C(N)=N/c2nc(C)cc(C)n2)c1 | -3 | 1 | -4 | 10 | -1 | 3 | x | x
CCN1C(C#N)=C(C#N)N=C(C)CC1(C)C | -1 | 4 | -6 | -10 | 25* | 8 | 0 | -4
Cn1c(CNC(=O)CNC(=O)Cc2ccc(F)cc2)cc(=O)n(C)c1=O | -5 | 4 | -1 | -2 | 7 | 8 | x | x
Cc1occc1C(=O)N1CCCC(CCC(=O)NCc2ccc(F)c(F)c2)C1 (stereo unspecified) | -6 | 0 | -6 | -6 | -1 | 11 | x | x
